FXIa inh 1536: factor XIa (human) inhibition. P03951. purified FXIa, Boc-Glu-Ala-Arg-AMC fluorogenic substrate. inhibition, % at 5 µM. 220,000 compounds, 0.14% hits. AID 798;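 active = inhibition of at least 40%; inactive = inhibition below 40%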;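 note: fluorescence of freed AMC excited at 355 nm; 0% = enzyme without compound and 100% = no enzyme blank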
FXIIa inh: blocks human coagulation factor XIIa protease activity; P00748; purified FXIIa, Boc-QGR-AMC fluorogenic substrate, 2 h; inhibition, % at 5 µM; 220,000 compounds, 0.3% hits; AID 800; in the data active = inhibition above about 40%;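 note: 0% = enzyme with no compound and 100% = blank without enzyme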
KLK5 inh: inhibitors of human kallikrein 5 | Q9Y337 | recombinant hK5, fluorogenic AMC substrate cleavage | inhibition, % at 5 µM | 210,000 compounds, 0.59% hits | AID 873;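 active = inhibition of 40% or more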;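 note: 0% = enzyme controls without compound and 100% = no-enzyme blanks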
thrombin 1536: thrombin (human) inhibition. P00734. alpha-thrombin, Boc-VPR-AMC fluorogenic substrate cleavage. inhibition, % at 5 µM. 220,000 compounds, 0.26% hits. AID 1046;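 active = inhibition at or above 40%; inactive = inhibition below 40%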;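 note: 0% = enzyme with no compound and 100% = wells without enzyme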
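Test system: human alpha-thrombin; medium: pH 7.5 Tris-saline with Tween 20; times: reaction at room temperature; signal: AMC fluorescence at 355 nm excitation and 460 nm emission; also added: Boc-VPR-AMC substrate, 15 µM final; dosing: one concentration per compound, 5 µM, with 0.2% DMSO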
Furin inhibitor: human furin inhibition. purified furin, fluorogenic substrate cleavage. P09958. AID 463115. 220,000 compounds, 0.061% hits. inhibition, % at 20 µM or 30 µM; in the data active = inhibition above about 25%
Target sequence (P09958 108-714 limits assumed): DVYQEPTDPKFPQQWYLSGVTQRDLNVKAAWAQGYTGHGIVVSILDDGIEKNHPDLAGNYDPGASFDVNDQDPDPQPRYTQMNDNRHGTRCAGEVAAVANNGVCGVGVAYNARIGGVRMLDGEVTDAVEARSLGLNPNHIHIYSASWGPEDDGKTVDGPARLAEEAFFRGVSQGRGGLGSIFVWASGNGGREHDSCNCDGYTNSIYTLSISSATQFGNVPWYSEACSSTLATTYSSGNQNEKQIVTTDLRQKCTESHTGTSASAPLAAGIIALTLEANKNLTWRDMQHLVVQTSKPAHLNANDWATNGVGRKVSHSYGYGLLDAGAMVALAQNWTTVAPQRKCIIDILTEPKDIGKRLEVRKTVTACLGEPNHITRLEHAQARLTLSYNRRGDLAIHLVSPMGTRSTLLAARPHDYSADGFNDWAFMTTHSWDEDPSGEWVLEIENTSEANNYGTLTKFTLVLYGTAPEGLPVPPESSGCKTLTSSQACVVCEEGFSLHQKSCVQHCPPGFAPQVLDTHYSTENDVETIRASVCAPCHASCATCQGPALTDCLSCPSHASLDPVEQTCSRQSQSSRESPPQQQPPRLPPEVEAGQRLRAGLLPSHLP
* marks the source's active call; other numbers are inactive results; x = no result shown. Most compounds without a hit are left out; they make up all but 1.1% or so of the library.

SMILES	FXIa inh 1536	FXIIa inh	KLK5 inh	thrombin 1536	Furin inhibitor
CC1(C)CC(=O)C(/C=N/c2ccccn2)=C(O)C1	5.9	20.3	-5.3	6.2	50.8*
Cc1ccc(CNC(=O)c2ccc(Cn3nc(C)c(Cl)c3C)o2)cc1	-5.6	2.6	-6.9	-7.7	-5.2
COc1ccc(-n2nc(C(=O)c3cccs3)cc(-c3nc4ccccc4[nH]3)c2=N)cc1	14.4	20.5	-19.2	57.1*	-7.8
COc1ccc(C(=O)NCc2nnc(SCC(=O)N3CCc4ccccc43)n2Cc2ccccc2)cc1	10.8	17.5	-19.1	1.3	-15.1
CCSc1nnc(NC(=O)c2ccco2)s1	9.4	-1.2	32.8	43.8*	-20.5
CCn1c(=S)[nH]c2nc3c(cc2c1=O)CCCC3	9.7	13.6	88.4*	32.8	-17.6
CN(/N=C/c1ccc2c(c1)OCO2)c1nc(N2CCOCC2)nc(N2CCOCC2)n1	0.6	99.8*	-3.2	-11.0	-10.9
CS(=O)(=O)c1nc(-c2ccc(Br)cc2)n[nH]1	2.9	98.1*	-1.7	-5.6	-17.3
O=c1c2ccccc2nnn1-c1ccc(Br)cc1	3.1	12.5	2.7	-1.8	-26.5
COc1ccccc1-n1cc(CN2CCN(CC=C(C)C)C(CCO)C2)cn1 (stereo not given)	-4.2	3.0	-3.0	-8.4	-11.0
O=C1c2cccnc2Oc2ccc(Cl)cc2N1Cc1ccc(F)cc1	22.4	14.4	43.8*	35.8	-6.2
CC(NC(=O)Nc1nnc(C(F)(F)F)s1)(C(F)(F)F)C(F)(F)F	19.9	40.1*	-0.5	2.8	-13.5
O=C(Cc1ccc(F)cc1)N/N=C/c1ccncc1	19.5	36.3	54.8*	29.8	2.8
Cc1ccc(S(=O)(=O)N(C)CC(=O)Nc2ccccc2)cc1	15.3	23.0	53.4*	13.7	-1.9
O=C(O)Cc1ccc(NC(=O)CCN2C(=O)c3ccc([N+](=O)[O-])cc3C2=O)cc1	1.2	99.6*	-1.6	-9.0	-13.6
COc1ccc(/C=C2\CCCc3c2nc2ccc(C)cc2c3C(=O)O)cc1O	-3.4	3.3	-5.8	-0.1	14.0
CCCn1nnnc1NC(=O)COc1ccc(Cl)c(C)c1	31.0	14.8	-19.2	-3.5	-2.2
C=CCSc1nnc(-c2cc3c(-c4ccccc4)nn(C)c3s2)n1C	5.0	17.9	52.2*	16.1	-7.6
COc1ccc(C(=O)Nc2ccc(Cl)cc2C(=O)NCc2ccco2)cc1OC	-1.9	0.3	-12.8	-0.4	-19.7
O=C(CSCc1ccccc1)Nc1ccc2c(c1)OCO2	-6.8	-3.1	-15.7	-2.5	-16.4
O=C(NCc1ccccc1)C1CCCN1S(=O)(=O)c1cccc2cccnc12 (stereo not given)	-8.9	0.7	45.6*	-9.1	-8.7
CCCCOC(=O)Sc1nc2ccccc2o1	2.2	12.8	-50.1	46.3*	-12.2
CN(C)C(=S)SCC(=O)NC(=O)NC(C)(C)C	2.0	8.2	7.0	-0.9	-14.1
S=C(NCc1cccs1)NCC1CCCO1 (stereo not given)	26.0	24.9	13.7	60.1*	-18.9
Cc1cc(C)cc(NC(=O)CCN2CCCC2)c1	1.4	8.8	4.9	-7.2	-18.4
SMILES	FXIa inh 1536	FXIIa inh	KLK5 inh	thrombin 1536	Furin inhibitor
O=C(Nc1cc2c(cc1Br)OCCO2)c1ccco1	5.0	6.6	-6.1	1.1	-14.0
C=C(C)CN(CC)C(=O)CC1C(=O)NCCN1CC(C)(C)C (stereo not given)	4.1	6.2	0.8	44.1*	-9.5
CC(C)(C)OC(=O)N1CCN(C(=O)c2cccnc2Cl)CC1	-4.3	1.6	-27.7	1.7	-18.2
O=c1[nH]c2ccc(Cl)cc2c(-c2ccccc2)c1N1CCOCC1	12.9	27.7	30.1	42.6*	-26.2
CC(C)(C)NC(=O)c1cc([N+](=O)[O-])ccc1N1CCCCC1	6.4	3.3	63.2*	72.7*	-5.1
CCn1c(SCc2cc(=O)[nH]c3ccccc23)nnc1C1CC1	4.2	6.0	-14.1	-0.2	-4.3
O=C(Cn1nnc(-c2ccccc2)n1)OCc1csc(-c2ccccc2)n1	11.6	48.6*	21.6	20.9	-27.2
COc1ccc(CCNS(=O)(=O)c2cccc(C)c2)cc1OC	3.5	12.5	1.3	-6.7	-16.5
CCOc1ccc(NC(=O)CCSc2nnc(C)s2)cc1	18.8	24.4	46.5*	21.5	-30.2
COc1ccc(N2C(=O)CCC(C(=O)c3ccccc3)=C2C)cc1	1.1	8.8	5.4	7.9	-19.5
O=C(CCCCCCCC(=O)c1ccccc1)c1ccccc1	-7.1	2.6	-4.5	-17.0	-19.0
COc1ccc(NC(=O)c2cccnc2N2CCCC2)cc1	2.1	3.7	59.0*	24.8	-23.2
O=C(COc1ccccc1C(=O)O)Nc1ccc(SC(F)F)cc1	15.0	16.1	x	48.4*	-10.7
Oc1cccc(-c2nc3ccccc3s2)c1	14.1	11.5	62.5*	104.0*	-16.3
Cc1cc(Nc2ccc(C)c(C)c2)n2nc(C)nc2n1	31.2	42.4*	-1.4	-0.9	-19.8
COc1ccc(Cl)c(Cn2c(NCc3ccco3)nc3c2c(=O)n(C)c(=O)n3C)c1	2.8	14.9	-1.3	-3.8	-17.7
CCC(=O)N1CCN=C1SCc1ccc(Cl)cc1	2.2	15.6	5.6	5.2	-19.0
Cc1ccc(S(=O)(=O)Nc2cccnc2Oc2ccc(Cl)cc2)cc1	16.7	44.3*	27.7	46.7*	3.6
CCN(C(=O)COC(=O)c1ccc(N2C(=O)c3ccccc3C2=O)cc1)C1CCS(=O)(=O)C1 (stereo not given)	-1.0	5.9	4.2	-1.0	-7.2
Cc1cc(C)nc(SCCS(=O)(=O)Cc2ccc(Cl)cc2)n1	-1.0	9.2	-12.3	-0.7	-15.4
N/N=C(/Cc1nc2ccccc2[nH]1)c1ccc([N+](=O)[O-])cc1	2.4	12.2	4.0	0.2	-20.0
CC1(C)CC(=O)C(C=Nc2ccccc2C(=O)O)=C(O)C1	0.9	13.0	12.5	0.3	14.1
Cc1ccc(CSC2=NCCN2C(=O)c2ccco2)cc1	-9.7	0.5	41.3*	-5.0	-5.6
CCOc1ccc(OCCSc2nnnn2C2CCCCC2)cc1	3.1	5.1	-23.8	-7.2	-14.5
Cc1nn(-c2ccccc2)c(NC(=O)c2cccs2)c(-c2ccccc2Cl)c1=O	-13.0	-1.0	4.9	-8.0	-18.1
SMILES	FXIa inh 1536	FXIIa inh	KLK5 inh	thrombin 1536	Furin inhibitor
CC1(C)CC2CC(C)(CN2CC(=O)C(C#N)c2ccccc2)C1 (stereo not given)	-8.6	-3.9	115.3*	2.8	-9.3
CCCCNC(=O)CCC(=O)Nc1ccc2nc(N3CCC(C)CC3)cc(C)c2c1	-1.5	8.0	1.2	-7.0	-14.6
Cc1ccccc1C(=O)Nc1nncs1	-4.8	1.6	-6.5	-5.4	-17.3
FC(F)(F)c1cnc(COc2ccc(Cl)cc2Cl)c(Cl)c1	-3.5	3.9	-3.0	-7.3	-20.5
CCN1CCN(C(=O)Nc2ccccc2OC)CC1	3.6	11.2	82.5*	30.6	-16.3
CC(=O)Nc1ccc(S(=O)(=O)NNC(=O)COc2ccc(Cl)cc2Cl)cc1	43.9*	20.6	20.0	21.5	3.6
